From ChEMBL document CHEMBL1649585, “Role of the Mycobacterium tuberculosis P55 efflux pump in intrinsic drug resistance, oxidative stress responses, and growth” (2009)
In brackets after ≈: the same amount, converted by molar mass. Activity calls are given as the source filed them. The calls are words filed in the database; no cut-off is given here. Where a SMILES comes first, the peptide text is derived from it. Bridges are numbered along the chain shown (N, C = ends). [ ]: non-standard residue; d: D form. The star is where a group is joined. Ileψ(thiazoline)Cys = CC[C@H](C)[C@H](N)C1=N[C@H](C(=O)*)CS1; dOrn = NCCC[C@@H](N)C(=O)O

Columns and labels:
[1] = system: Mycobacterium tuberculosis variant bovis BCG; test: Antimicrobial activity against Mycobacterium bovis BCG KOP55 harboring inactivated p55 gene by twofold dilution method; assay type: functional
In short: (§1)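 Agar MIC: log-phase cultures diluted to 10^5 cells/ml, 10 µl spotted onto Middlebrook 7H10 plates with serial twofold antibiotic dilutions. Visible growth scored after 21 days at 37°C. Triplicate, repeated at least three times.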

[2] = system: Mycobacterium tuberculosis variant bovis BCG; test: Antimicrobial activity against Mycobacterium bovis BCG KOP55 harboring pPAZ23 carrying p27-p55 operon by twofold dilution method; assay type: functional; in short: as §1
[3] = system: Mycobacterium tuberculosis variant bovis BCG; test: Decrease in intracellular redox potential in Mycobacterium bovis BCG KOP55 harboring inactivated p55 gene assessed as decreased accumulation of formazan at 5 mg/liter after 1 hr by MTT assay; assay type: functional; design: scale not given: the % may be the effect or the level left
In short: (§2)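 MTT reduction as an index of intracellular redox potential: cultures at OD600 0.2 treated with drug or solvent for 1 h at 37°C in quadruplicate wells, MTT (2 mg/ml stock) added, 3 h further incubation. Formazan solubilised with 10% SDS, 30 min shaking, absorbance at 600 nm. Repeated at least three independent times.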

[4] = system: Mycobacterium tuberculosis variant bovis BCG; test: Effect on intracellular redox potential in Mycobacterium bovis BCG KOP55 harboring pPAZ23 carrying p27-p55 operon assessed as accumulation of formazan at 5 mg/liter after 1 hr by MTT assay; assay type: functional, organism-based; in short: as §2
[5] = system: Mycobacterium tuberculosis variant bovis BCG; test: Antimicrobial activity against Mycobacterium bovis BCG KOP55 harboring inactivated p55 gene by resazurine microtiter assay; assay type: functional; conditions: KOP55, Urine
In short: (§3)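 Resazurin microdilution in liquid medium: serial twofold compound dilutions, plates incubated 8 days at 37°C, then 2 more days after adding resazurin. MIC read from the indicator. Run in triplicate and repeated at least three times.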

[6] = system: Mycobacterium tuberculosis variant bovis BCG; test: Antimicrobial activity against Mycobacterium bovis BCG KOP55 harboring pPAZ23 carrying p27-p55 operon by resazurine microtiter assay; assay type: functional; conditions: KOP55, Urine; in short: as §3
[7] = system: Mycobacterium tuberculosis variant bovis BCG; test: Antimicrobial activity against Mycobacterium bovis BCG KOP55 harboring inactivated p55 gene by resazurine microtiter assay in presence of 1 mg/liter CCCP; assay type: functional; conditions: KOP55, Urine
In short: (§4)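 Resazurin microdilution MIC (serial twofold dilutions, 8 days at 37°C plus 2 days after resazurin) run with a fixed subinhibitory level of efflux pump inhibitor (valinomycin, reserpine or CCCP) present throughout. Triplicate, repeated at least three times.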

[8] = system: Mycobacterium tuberculosis variant bovis BCG; test: Antimicrobial activity against Mycobacterium bovis BCG KOP55 harboring pPAZ23 carrying p27-p55 operon by resazurine microtiter assay in presence of 0.1 mg/liter valinomycin; assay type: functional; conditions: KOP55, Urine; in short: as §4
[9] = system: Mycobacterium tuberculosis variant bovis BCG; test: Antimicrobial activity against Mycobacterium bovis BCG P55 by resazurine microtiter assay; assay type: functional; conditions: P55, Urine; in short: as §3
[10] = system: Mycobacterium tuberculosis variant bovis BCG; test: Antimicrobial activity against Mycobacterium bovis BCG KOP55 harboring inactivated p55 gene by resazurine microtiter assay in presence of 0.1 mg/liter valinomycin; assay type: functional; conditions: KOP55, Urine; in short: as §4
[11] = system: Mycobacterium tuberculosis variant bovis BCG; test: Antimicrobial activity against Mycobacterium bovis BCG KOP55 harboring inactivated p55 gene by resazurine microtiter assay in presence of 0.5 mg/liter reserpine; assay type: functional; conditions: KOP55, Urine; in short: as §4
[12] = system: Mycobacterium tuberculosis variant bovis BCG; test: Antimicrobial activity against Mycobacterium bovis BCG KOP55 harboring pPAZ23 carrying p27-p55 operon by resazurine microtiter assay in presence of 1 mg/liter CCCP; assay type: functional; conditions: KOP55, Urine; in short: as §4
[13] = system: Mycobacterium tuberculosis variant bovis BCG; test: Antimicrobial activity against Mycobacterium bovis BCG KOP55 harboring pPAZ23 carrying p27-p55 operon by resazurine microtiter assay in presence of 0.5 mg/liter reserpine; assay type: functional; conditions: KOP55, Urine; in short: as §4
[14] = system: Mycobacterium tuberculosis variant bovis BCG; test: Antimicrobial activity against Mycobacterium bovis BCG KOP55 harboring inactivated p55 gene at 5 umol after 14 days by disk diffusion method; assay type: functional
In short: (§5)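 Disc assay on Middlebrook 7H10 agar: lawn spread from a suspension of 10^6 cells/ml, discs carrying the redox compound placed on the lawn, halos recorded after 14 days at 37°C.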

[15] = system: Mycobacterium tuberculosis variant bovis BCG; test: Antimicrobial activity against Mycobacterium bovis BCG P55 at 5 umol after 14 days by disk diffusion method; assay type: functional; in short: as §5
[16] = system: Mycobacterium tuberculosis variant bovis BCG; test: Antimicrobial activity against Mycobacterium bovis BCG KOP55 harboring inactivated p55 gene at 0.125 umol after 14 days by disk diffusion method; assay type: functional; in short: as §5
[17] = system: Mycobacterium tuberculosis variant bovis BCG; test: Antimicrobial activity against Mycobacterium bovis BCG P55 at 0.125 umol after 14 days by disk diffusion method; assay type: functional; in short: as §5
[18] = system: Mycobacterium tuberculosis variant bovis BCG; test: Increase in intracellular redox potential in Mycobacterium bovis BCG KOP55 harboring pPAZ23 carrying p27-p55 operon assessed as increased accumulation of formazan at 64 mg/liter after 1 hr by MTT assay; assay type: functional; in short: as §2
[19] = system: Mycobacterium tuberculosis variant bovis BCG; test: Increase in intracellular redox potential in Mycobacterium bovis BCG KOP55 harboring inactivated p55 gene assessed as increased accumulation of formazan at 64 mg/liter after 1 hr by MTT assay; assay type: functional; in short: as §2
[20] = system: Mycobacterium tuberculosis variant bovis BCG; test: Decrease in intracellular redox potential in Mycobacterium bovis BCG KOP55 harboring inactivated p55 gene assessed as decreased accumulation of formazan at 256 mg/liter after 1 hr by MTT assay; assay type: functional; design: scale not given: the % may be the effect or the level left; in short: as §2
[21] = system: Mycobacterium tuberculosis variant bovis BCG; test: Effect on intracellular redox potential in Mycobacterium bovis BCG KOP55 harboring pPAZ23 carrying p27-p55 operon assessed as accumulation of formazan at 256 mg/liter after 1 hr by MTT assay; assay type: functional, organism-based; in short: as §2

Structure (SMILES): CN(C)CCCN1c2ccccc2Sc2ccc(Cl)cc21 [CHLORPROMAZINE]
- MIC [1]: 4 µg/mL (≈ 12.5 µM)

Structure (SMILES): CC(C)/N=c1\cc2n(-c3ccc(Cl)cc3)c3ccccc3nc-2cc1Nc1ccc(Cl)cc1 [CLOFAZIMINE]
- MIC [1]: 0.025 µg/mL (≈ 0.0528 µM)
- MIC [2]: 0.1 µg/mL (≈ 0.211 µM)
- Activity [3]: 15%
- Activity [4]: inactive

Structure (SMILES): Oc1cc(Cl)ccc1Oc1ccc(Cl)cc1Cl [TRICLOSAN]
- MIC [1]: 8 µg/mL (≈ 27.6 µM)

Structure (SMILES): N#CC(C#N)=NNc1cccc(Cl)c1 [CARBONYL CYANIDE M-CHLOROPHENYLHYDRAZONE]
- MIC [5]: 2 µg/mL

Structure (SMILES): CC(C)[C@@H]1NC(=O)[C@H](C)OC(=O)[C@@H](C(C)C)NC(=O)[C@@H](C(C)C)OC(=O)[C@H](C(C)C)NC(=O)[C@H](C)OC(=O)[C@@H](C(C)C)NC(=O)[C@@H](C(C)C)OC(=O)[C@H](C(C)C)NC(=O)[C@H](C)OC(=O)[C@@H](C(C)C)NC(=O)[C@@H](C(C)C)OC1=O [VALINOMYCIN]
- MIC [5]: 0.2 µg/mL
- MIC [6]: 0.4 µg/mL (≈ 0.36 µM)

Structure (SMILES): O=[N+]([O-])c1cn2c(n1)OC[C@@H](OCc1ccc(OC(F)(F)F)cc1)C2 [PRETOMANID]
- MIC [5]: 0.125 µg/mL
- MIC [6]: 0.25 µg/mL (≈ 0.696 µM)

Structure (SMILES): CN[C@H](CC(C)C)C(=O)N[C@H]1C(=O)N[C@@H](CC(N)=O)C(=O)N[C@H]2C(=O)N[C@H]3C(=O)N[C@H](C(=O)N[C@H](C(=O)O)c4cc(O)cc(O)c4-c4cc3ccc4O)[C@H](O)c3ccc(c(Cl)c3)Oc3cc2cc(c3O[C@@H]2O[C@H](CO)[C@@H](O)[C@H](O)[C@H]2O[C@H]2C[C@](C)(N)[C@H](O)[C@H](C)O2)Oc2ccc(cc2Cl)[C@H]1O [VANCOMYCIN]
- MIC [5]: 0.25 µg/mL
- MIC [7]: 0.25 µg/mL
- MIC [6]: 4 µg/mL (≈ 2.76 µM)
- MIC [8]: 4 µg/mL

Structure (SMILES): COC(=O)[C@H]1[C@H]2C[C@@H]3c4[nH]c5cc(OC)ccc5c4CCN3C[C@H]2C[C@@H](OC(=O)c2cc(OC)c(OC)c(OC)c2)[C@@H]1OC [RESERPINE]
- MIC [5]: 2 µg/mL
- MIC [6]: 2 µg/mL (≈ 3.29 µM)

Structure (SMILES): Cc1c(C)n2c(CBr)c(C)c(=O)n2c1=O [MONOBROMOBIMANE]
- MIC [9]: 500 µM (≈ 136 µg/mL)
- MIC [5]: 125 µM

Structure (SMILES): CO[C@H]1/C=C/O[C@@]2(C)Oc3c(C)c(O)c4c(O)c(c(/C=N/N5CCN(C)CC5)c(O)c4c3C2=O)NC(=O)/C(C)=C\C=C\[C@H](C)[C@H](O)[C@@H](C)[C@@H](O)[C@@H](C)[C@H](OC(C)=O)[C@@H]1C [RIFAMPIN]
- MIC [5]: 0.0004 µg/mL
- MIC [7]: 0.0002 µg/mL
- MIC [10]: 0.0002 µg/mL
- MIC [11]: 0.0004 µg/mL
- MIC [6]: 0.0032 µg/mL (≈ 0.00389 µM)
- MIC [8]: 0.0016 µg/mL
- MIC [12]: 0.0008 µg/mL
- MIC [13]: 0.0016 µg/mL

Structure (SMILES): OC(CS)C(O)CS (racemic) [DL-DITHIOTHREITOL]
- inhibition zone (IZ) [14]: 30 mm
- inhibition zone (IZ) [15]: 0 mm

Structure (SMILES): CC1=CC(=O)c2ccccc2C1=O [MENADIONE]
- inhibition zone (IZ) [16]: 16 mm
- inhibition zone (IZ) [17]: 20 mm
- fold change (FC) [18]: 3.5
- fold change (FC) [19]: 1.3

Structure (SMILES): CC[C@@H](CO)NCCN[C@@H](CC)CO [ETHAMBUTOL]
- MIC [5]: 2 µg/mL

Structure (SMILES): CO[C@@H]1[C@@H](OC(N)=O)[C@@H](O)[C@H](Oc2ccc3c(O)c(NC(=O)c4ccc(O)c(CC=C(C)C)c4)c(=O)oc3c2C)OC1(C)C [NOVOBIOCIN]
- MIC [5]: 2 µg/mL
- MIC [7]: 1 µg/mL
- MIC [10]: 0.5 µg/mL
- MIC [11]: 1 µg/mL
- MIC [6]: 16 µg/mL (≈ 26.1 µM)
- MIC [8]: 8 µg/mL
- MIC [12]: 4 µg/mL
- MIC [13]: 8 µg/mL

Structure (SMILES): CC[C@H](C)[C@H](N)C1=N[C@H](C(=O)N[C@@H](CC(C)C)C(=O)N[C@H](CCC(=O)O)C(=O)N[C@H](C(=O)N[C@H]2CCCCNC(=O)[C@H](CC(N)=O)NC(=O)[C@@H](CC(=O)O)NC(=O)[C@H](Cc3cnc[nH]3)NC(=O)[C@@H](Cc3ccccc3)NC(=O)[C@H]([C@@H](C)CC)NC(=O)[C@@H](CCCN)NC2=O)[C@@H](C)CC)CS1 [BACITRACIN] ({Ileψ(thiazoline)Cys}-L[dE]IK[dOrn]I[dF]H[dD]N; lactam 4-C)
- MIC [5]: 16 µg/mL
- MIC [7]: 16 µg/mL
- MIC [6]: > 256 µg/mL
- MIC [12]: > 256 µg/mL

Structure (SMILES): Clc1ccc(COC(Cn2ccnc2)c2ccc(Cl)cc2Cl)cc1 (configuration not stated) [ECONAZOLE]
- MIC [1]: 1.6 µg/mL (≈ 4.19 µM)
- MIC [2]: 6.4 µg/mL (≈ 16.8 µM)

Structure (SMILES): CN(C)C(=O)/N=N/C(=O)N(C)C [DIAMIDE]
- inhibition zone (IZ) [14]: 30 mm
- inhibition zone (IZ) [15]: 0 mm
- Activity [20]: 35%
- Activity [21]: inactive
